An excerpt weighted towards active compounds, which were near 2.5% of everything screened.
MEKK2 WT-MEK5 = raises or lowers MEK5 binding to wildtype human MEKK2 PB1 domain; bead flow cytometry, Alexa488-MEK5 binding to MEKK2 WT; actives lie on both sides; 290,000 tested, 1.1% active; binding response (% of control), % at 10 µM; in the data active means binding response below about 67% or above about 130%
UCH37 inh = human UCH37 deubiquitinating enzyme inhibition; Q9Y5K5; purified proteasome/UCH37, Ub-AMC cleavage fluorescence; inhibition, % (test concentration not listed); 330,000 tested, 0.33% active; AID 588478;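 active means mean inhibition over replicate wells above about 20%, limit read from the data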;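 further: 0% = compound-free wells with enzyme and 100% = wells lacking proteasome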
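Test system – human UCH37 enzyme supplied as purified proteasome complex · Incubation – 30 min preincubation with enzyme, 25 min cleavage at room temperature · Detection – AMC fluorescence from Ub-AMC cleavage, excitation 355 nm, emission 460 nm · Benchmarks – no-proteasome wells (full inhibition) and compound-free wells (no inhibition)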
T cell HTS = T cell immune modulation candidate | 330,000 tested, 0.068% active | response (vesicle binding), % at 7 µM | AID 2052 | 2C CD8+ T cell-vesicle binding, flow cytometry; stronger effect = lower value;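 active means response, share of CD8 T cells binding vesicles, and their 90th percentile fluorescence all below set limits, cut at about 80% in these data, passing the limit was not always enough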;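 further: values below 100% mean blocked vesicle binding to the CD8+ T cells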
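Test system: purified 2C TCR transgenic mouse naive CD8+ T cells. Probe or stimulus: QL9-peptide-loaded Drosophila micro-vesicles bearing Ld, ICAM-1 and B7-1. Incubation: binding step 1.5 h, 37 °C, antibody labelling 20 min, ice. Measured by: flow cytometry of vesicle-bound cells.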
MEKK2 mut-MEK5 = signal of MEK5 binding to mutant human MEKK2 PB1 domain; bead flow cytometry, Alexa488-MEK5 binding to MEKK2 mutant; percent response, % at 10 µM; 290,000 tested, 0.35% active; AID 1530; in the data active means percent response above about 24%, passing the limit was not always enough
MEKK3 PB1 HTS = modulators (inhibitors or enhancers) of MEK5 binding to human MEKK3 PB1 domain; Q99759; bead-based flow cytometry, Alexa488-MEK5 binding to MEKK3; actives lie on both sides; 0 = blocked by unlabeled MEK5, 100 = vehicle; binding response (% of control), % at 10 µM; 290,000 tested, 1.4% active; AID 1529;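 active means binding response more than 3 SD above or below the average of its plate-row segment, actives on both sides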;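 further: Alexa488 bead fluorescence after subtracting the streptavidin-only scavenger bead signal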
Rce1 inh = inhibitors of yeast Ras-converting enzyme; Q03530; yeast membranes, quenched prenylated peptide cleavage fluorescence; calls only; 290,000 tested, 0.27% active; AID 2563;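 active means fall in fluorescence gain of 50% or more versus controls, with final raw signal at or below 3038400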;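 further: plate controls were neutral control wells for no effect and wells lacking membranes for full effect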
Target sequence (Q03530 whole entry, looked up): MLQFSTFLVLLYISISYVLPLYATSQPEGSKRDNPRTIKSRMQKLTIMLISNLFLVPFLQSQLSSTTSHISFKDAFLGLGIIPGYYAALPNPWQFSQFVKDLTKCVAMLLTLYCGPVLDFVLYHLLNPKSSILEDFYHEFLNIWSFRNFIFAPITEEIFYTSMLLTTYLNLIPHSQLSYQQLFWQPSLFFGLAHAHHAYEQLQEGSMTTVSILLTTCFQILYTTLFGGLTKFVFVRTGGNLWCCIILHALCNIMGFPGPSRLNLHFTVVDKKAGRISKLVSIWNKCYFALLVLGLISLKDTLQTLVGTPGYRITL
MEKK2wt confirm = raises or lowers MEK5 binding to wildtype human MEKK2, retest. shares compounds with MEKK3 PB1 HTS. binding response (% of control), % at 10 µM. bead flow cytometry, Alexa488-MEK5 binding to MEKK2 WT; actives lie on both sides. 5,900 tested, 2.4% active; in the data active means binding response below about 16% or above about 210%; inactive means in between
MEKK2mut confirm = signal of MEK5 binding to mutant human MEKK2, retest | 5,900 tested, 2% active | shares compounds with MEKK3 PB1 HTS | AID 1893 | percent response, % at 10 µM | bead flow cytometry, Alexa488-MEK5 binding to MEKK2 mutant; in the data active means percent response mostly above about 71%, no sharp cut-off; inactive means mostly below about 38%;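 further: higher means compound restores mutant binding toward wildtype level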
MEKK3-MEK5 inh = confirmation of inhibitors of MEK5 binding to human MEKK3; shares compounds with MEKK3 PB1 HTS; 5,900 tested, 1.8% active; binding response (% of control), % at 10 µM; AID 1894; bead flow cytometry, Alexa488-MEK5 binding to MEKK3; stronger effect = lower value;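 active means binding response below 72% of control, or above a set upper limit, though filed actives all read lower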;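 further: 100% = DMSO only wells and 0% = binding blocked by excess unlabeled MEK5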
* hit, by the source's call; i = inactive; . = not tested or not shown; [ ] = dose if it differs, or a comment.

SMILES	MEKK2 WT-MEK5	UCH37 inh	T cell HTS	MEKK2 mut-MEK5	MEKK3 PB1 HTS	Rce1 inh	MEKK2wt confirm	MEKK2mut confirm	MEKK3-MEK5 inh
N/C(=N\N=C/c1ccc(Br)cc1)N/N=C\c1ccc(Br)cc1	215*	.	206	102*	110	i	129	21	105
CCNC(=S)NCc1ccc(F)cc1	109	5	281	-1	134*	i	102	-2	98
CCOC(=O)c1c(-c2ccccc2)oc2ccc(OCC(=O)NNC(=O)CCC(=O)O)cc12	9.0*[inhibitor]	-396	265	-49	5.0*[inhibitor]	i	94	-3	94
c1ccc(-n2nnc(-c3nccs3)n2)cc1	101	2	245	1	102	i	.	.	.
COc1ccc(CCn2c(NN=C3CCCCC3)nc3c2c(=O)[nH]c(=O)n3C)cc1	57*[inhibitor]	.	359	-9	65*[inhibitor]	i	99	-1	97
CCOC(=O)CCc1nc2ccccc2[nH]1	109	-1	246	6	108	i	.	.	.
COc1ccc(C(=O)N2CCC(c3ccccc3)CC2)c(OC)c1OC	123	1	246	2	134*	i	109	0	102
COC(=O)C1=C(C)NC(C)=C(C(=O)O[C@@H]2CCCN(Cc3ccccc3)C2)[C@@H]1c1cccc([N+](=O)[O-])c1	145*	2	754	10	111	i	120	9	106
Cc1onc(-c2ccccc2Cl)c1C(=O)Nc1ccccc1	107	1	311	1	98	i	.	.	.
COc1cc(O)c(C(CC(=O)N2CCCCC2)c2ccc3c(c2)OCO3)c(OC)c1 (stereo not drawn)	140*	0	187	4	122	i	102	-1	103
O=C(c1cc(-c2ccncc2)nc2ccccc12)N1CCN(c2ccccn2)CC1	97	4	318	-3	97	i	.	.	.
COCC(C)NCc1cccc2ccccc12 (stereo not drawn)	82	4	230	-13	96	i	.	.	.
Cc1cc(C(=O)NN=Cc2c[nH]c3ccccc23)cs1	.	9	.	.	.	.	.	.	.
Cc1ccc(C)c2c1cc(C)c1nnc(SCC(=O)c3cccs3)n12	112	1	241	4	148*	i	99	-6	97
Cc1cc(C)cc(-c2nnc(SCC(=O)NCc3cccs3)o2)c1	-2.0*[inhibitor]	2	617	-20	1.0*[inhibitor]	i	113	6	102
COc1ccc(CC(=O)N2N=C(C)CC2(O)c2cccnc2)cc1OC (stereo not drawn)	100	0	186	-1	128*	i	103	-4	103
COc1cccc(C2CC(c3cccs3)=NN2S(C)(=O)=O)c1OC (stereo not drawn)	55	8	378	-8	86	i	.	.	.
O=C(OCC(=O)N(C1CCCCC1)C1CCCCC1)c1cnccn1	.	2	207	.	.	i	.	.	.
Cc1cc(C)c2sc(N(CCCN(C)C)C(=O)c3ccc(S(=O)(=O)N4CCc5ccccc5C4)cc3)nc2c1	.	.	383	.	.	i	.	.	.
CCN(CC)CCOC(=O)c1cccc(OC)c1	93	1	326	-3	92	i	.	.	.
COc1ccc(CCC(=O)Nc2cc([N+](=O)[O-])ccc2OC)cc1	98	6	227	-1	102	i	.	.	.
CCN1CCN(c2cc(C)c3cc(NC(=S)NCCCOC)ccc3n2)CC1	120	-19	800	9	104	i	.	.	.
